# Assay results of several laboratories.
# Lines come from different studies, so protocols differ.
# ADORA2B: Adenosine receptor A2b (ADORA2B, Homo sapiens, UniProt P29275)
# TEC: Tyrosine-protein kinase Tec (TEC, Homo sapiens, UniProt P42680)
# PBRM1 bromodomain: Protein polybromo-1, bromodomain (PBRM1, Homo sapiens, UniProt Q86U86)
# Melanocortin receptor 3: Melanocortin receptor 3 (Mus musculus, UniProt P33033)
Structure (SMILES),target,assay,setting,endpoint,result
CC(C)CN1CCCn2c1nc1c2c(=O)n(C)c(=O)n1C,ADORA2B,"ligand displacement, radioligand",cell membranes,Ki,> 10000 nM
COc1cc(Nc2ncc3c(n2)-c2ccc(Cl)cc2C(c2c(F)cccc2OC)=NC3)ccc1C(=O)O,TEC,binding,lysate,Kd,9860 nM
CCNC(=O)[C@H]1O[C@@H](n2cnc3c(N)nc(NN=CC4CCC=CO4)nc32)[C@H](O)[C@@H]1O (stereo partly shown),ADORA2B,"GTPγS binding, agonist",cell membranes,EC50,17400 nM
Cc1cc2ccccc2n1CCNC(=O)c1ccc(N2CCCCC2)cc1,"Prostaglandin E2 receptor EP2 subtype (PTGER2, Homo sapiens, UniProt P43116)","cAMP, antagonist, TR-FRET",,Kb,~10 nM
Cc1ncsc1-c1ccc(CNC(=O)[C@@H]2C[C@H](O)CN2C(=O)[C@@H](NC(=O)C2(F)CC2)C(C)(C)C)c(OCCOc2ccc(CN3CCN(c4cc(-c5ccccc5O)nnc4N)CC3)cc2)c1,PBRM1 bromodomain,"binding, SPR",,Kd,620 nM
Nc1nc2c(ncn2[C@@H]2O[C@H](COP(=O)(O)OP(=O)(O)O)[C@@H](OP(=O)(O)OP(=O)(O)O)[C@H]2O)c(=O)[nH]1,"speC (Escherichia coli, UniProt P21169)","binding, ITC",,Kd,1600 nM
CSCC[C@H](NC(=O)[C@@H](N)Cc1ccc(O)cc1)C(=O)N[C@@H](Cc1c[nH]cn1)C(=O)N[C@@H](Cc1ccccc1)C(=O)N[C@@H](CCCNC(=N)N)C(=O)N[C@@H](Cc1c[nH]c2ccccc12)C(=O)N[C@@H](Cc1ccccc1)C(=O)O,Melanocortin receptor 3,"reporter gene, agonist",,EC50,10400 nM
CCC(C)N1CCCn2c1nc1c2c(=O)n(C)c(=O)n1C (stereo not shown),ADORA2B,"ligand displacement, radioligand",cell membranes,Ki,> 10000 nM
N=C(N)NCCC[C@H](NC(=O)[C@H](CC(=O)O)NC(=O)[C@H](Cc1c[nH]c2ccccc12)NC(=O)[C@H](CCCNC(=N)N)NC(=O)[C@H](Cc1ccccc1)NC(=O)[C@H](Cc1c[nH]cn1)NC(=O)CN)C(=O)N[C@@H](Cc1ccccc1)C(=O)NCC(=O)O,Melanocortin receptor 3,"reporter gene, agonist",,EC50,760 nM
c1cncc(-c2cccc(Nc3nccc(NC4CCCCC4)n3)c2)c1,"Tyrosine-protein kinase JAK1, JH2 (JAK1, Homo sapiens, UniProt P23458)","binding, competition with immobilised ligand",,Kd,290 nM
CCOc1cc(-c2nncn2C)ccc1Nc1ncc2cc(C)nc(NCC(C)(C)C)c2n1,"Dual serine/threonine and tyrosine protein kinase (DSTYK, Homo sapiens, UniProt Q6XUX3)","binding, competition with immobilised ligand",,Kd,170 nM
N=C(N)NCCC[C@H](NC(=O)[C@H](CC(=O)O)NC(=O)[C@@H](N)Cc1c[nH]c2ccccc12)C(=O)N[C@@H](Cc1ccccc1)C(=O)NCC(=O)O,Melanocortin receptor 3,"reporter gene, agonist",,EC50,> 100000 nM
CC#CC(=O)N1CC[C@@H](n2cc(-c3ccc(Oc4c(F)cccc4F)cc3)c3c(N)n[nH]c(=O)c32)C1,TEC,"binding, competition with immobilised ligand",,Kd,4 nM
CCCCCCCC/C=C\CCCCCCCC(=O)SCCNC(=O)CCNC(=O)[C@H](O)C(C)(C)COP(=O)(O)OP(=O)(O)OC[C@H]1O[C@@H](n2cnc3c(N)ncnc32)[C@H](O)[C@@H]1OP(=O)(O)O,"fadR (Vibrio cholerae, UniProt Q9KQU8)","binding, ITC",,Kd,6 nM
CN1CCCn2c1nc1c2c(=O)n(C)c(=O)n1C,ADORA2B,"ligand displacement, radioligand",cell membranes,Ki,> 10000 nM
N=C(N)NCCC[C@H](N)C(=O)N[C@@H](Cc1ccccc1)C(=O)NCC(=O)O,Melanocortin receptor 3,"reporter gene, agonist",,EC50,> 100000 nM
C#CCN1CCCn2c1nc1c2c(=O)n(C)c(=O)n1C,ADORA2B,"ligand displacement, radioligand",cell membranes,Ki,> 10000 nM
CSCC[C@H](NC(=O)[C@@H](NC(=O)[C@@H](N)Cc1ccc(O)cc1)C(C)C)C(=O)NCC(=O)N[C@@H](Cc1c[nH]cn1)C(=O)N[C@@H](Cc1ccccc1)C(=O)N[C@@H](CCCNC(=N)N)C(=O)N[C@@H](Cc1c[nH]c2ccccc12)C(=O)N[C@@H](CC(=O)O)C(=O)O,Melanocortin receptor 3,"reporter gene, agonist",,EC50,800 nM
N[C@@H](CCC(=O)O)C(=O)O,"Metabotropic glutamate receptor 8 (Grm8, Rattus norvegicus, UniProt P70579)","calcium signal, agonist",,EC50,770 nM
CCCCCCN1CCCn2c1nc1c2c(=O)n(C)c(=O)n1C,ADORA2B,"ligand displacement, radioligand",cell membranes,Ki,> 10000 nM
Cc1ncsc1-c1ccc(CNC(=O)[C@@H]2C[C@H](O)CN2C(=O)[C@@H](NC(=O)C2(F)CC2)C(C)(C)C)c(OCCc2ccc(CN3CCN(c4cc(-c5ccccc5O)nnc4N)CC3)cc2)c1,PBRM1 bromodomain,"binding, SPR",,Kd,1200 nM
N=C(N)NCCC[C@H](NC(=O)[C@H](CC(=O)O)NC(=O)[C@H](Cc1c[nH]c2ccccc12)NC(=O)[C@H](CCCNC(=N)N)NC(=O)[C@H](Cc1ccccc1)NC(=O)[C@@H](N)Cc1c[nH]cn1)C(=O)N[C@@H](Cc1ccccc1)C(=O)NCC(=O)O,Melanocortin receptor 3,"reporter gene, agonist",,EC50,2670 nM
CCCCN1CCC(COC(=O)c2ccc(N)c(OCF)c2)CC1,"Muscarinic acetylcholine receptor M1 (CHRM1, Homo sapiens, UniProt P11229)","cell-free assay, radioligand",,Ki,> 10000 nM
CCCCCC(C)N1CCCn2c1nc1c2c(=O)n(C)c(=O)n1C (stereo not shown),ADORA2B,"ligand displacement, radioligand",cell membranes,Ki,> 10000 nM
CSCC[C@H](NC(=O)[C@@H](NC(=O)[C@@H](N)Cc1ccc(O)cc1)C(C)C)C(=O)NCC(=O)N[C@@H](Cc1c[nH]cn1)C(=O)N[C@@H](Cc1ccccc1)C(=O)O,Melanocortin receptor 3,"reporter gene, agonist",,EC50,> 100000 nM
CC(=O)N[C@H](C(=O)N1C[C@H](O)C[C@H]1C(=O)NCc1ccc(-c2scnc2C)cc1)C(C)(C)SCCCCCCNC(=O)C[C@@H]1N=C(c2ccc(Cl)cc2)c2c(sc(C)c2C)-n2c(C)nnc21,"Bromodomain-containing protein 2, BD2 (BRD2, Homo sapiens, UniProt P25440)","binding, ITC",,Kd,94 nM
CCCCCN1CCCn2c1nc1c2c(=O)n(C)c(=O)n1C,ADORA2B,"ligand displacement, radioligand",cell membranes,Ki,> 10000 nM
N=C(N)NCCC[C@H](NC(=O)[C@H](Cc1ccccc1)NC(=O)[C@@H](N)Cc1cnc[nH]1)C(=O)N[C@@H](Cc1c[nH]c2ccccc12)C(=O)O,Melanocortin receptor 3,"reporter gene, agonist",,EC50,> 100000 nM
